Where a SMILES comes first, the peptide text is derived from it. [ ]: non-standard residue; d: D form. The star is where a group is joined. βGlc = OC[C@H]1O[C@@H](*)[C@H](O)[C@@H](O)[C@@H]1O; NMeY = CN[C@@H](Cc1ccc(O)cc1)C(=O)O; NMeF = CN[C@@H](Cc1ccccc1)C(=O)O; 2Abz = Nc1ccccc1C(=O)O
What was measured:
[1] = tested on: HeLa; assay: Cytotoxicity against human HeLa cells after 48 hrs by MTT assay; format: functional
Method in brief: (§1)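 MTT assay: 10^4 cells per well, attached overnight. Cells exposed for 4 h at 37 °C, 5% CO2, to compound serially diluted in medium from a 10 mg/mL DMSO stock, vehicle 0.2% DMSO. Medium then replaced with fresh DMEM and growth continued 48 h. MTT 0.5 mg/mL added for 3 h in the dark, formazan dissolved in DMSO, absorbance read at 540 nm. GI50 derived.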

[2] = tested on: MCF7; assay: Cytotoxicity against human MCF7 cells after 48 hrs by MTT assay; format: functional; details: MCF7, 48 h; method in brief: as §1

Row | Structure (SMILES) | GI50 [1] | GI50 [2]
1 | CC(C)C[C@@H]1NC(=O)[C@H](Cc2ccccc2)NC(=O)[C@H](C)NC(=O)c2ccccc2NC(=O)[C@H](Cc2ccc(O)cc2)N(C)C1=O [cycloaspeptide C] (cyclo([2Abz]AFL[NMeY])) | > 63.4 µM | 31.9 µM
2 | CC(C)C[C@@H]1NC(=O)[C@H](Cc2ccc(O)cc2)N(C)C(=O)[C@H](C)NC(=O)c2ccccc2NC(=O)[C@H](Cc2ccc(O)cc2)N(C)C1=O [Cycloaspeptide G] (cyclo([2Abz]A[NMeY]L[NMeY])) | 30.4 µM | 15.2 µM
3 | CC(C)C[C@@H]1NC(=O)[C@H](Cc2ccccc2)N(C)C(=O)[C@H](C)NC(=O)c2ccccc2NC(=O)[C@H](Cc2ccc(O)cc2)N(C)C1=O [CYCLOASPEPTIDE A] (cyclo([2Abz]A[NMeF]L[NMeY])) | 31.2 µM | 23.4 µM
4 | CC(C)C[C@@H]1NC(=O)[C@H](Cc2ccccc2)N(C)C(=O)[C@H](C)NC(=O)c2ccccc2NC(=O)[C@H](Cc2ccc(O[C@@H]3O[C@H](CO)[C@@H](O)[C@H](O)[C@H]3O)cc2)N(C)C1=O [Cycloaspeptide F] (cyclo([2Abz]A[NMeF]L[NMeY](βGlc))) | 49.8 µM | 18.7 µM
5 | O=c1[nH]cc(F)c(=O)[nH]1 [FLUOROURACIL] | 10 µM | 15 µM
6 | CS[C@]1(CO)C(=O)N(C)[C@](Cc2ccccc2)(SC)C(=O)N1C [BISDETHIODI(METHYLTHIO)HYALODENDRIN] | > 113 µM | 113 µM
